pIC50: −log10 of the molar value. Blank lines part the entries; values can stand above or below the molecule they belong to.
Assays:
Thymidine phosphorylase [1] = target: Thymidine phosphorylase (Escherichia coli K-12, UniProt P07650); test: Inhibitory concentration against thymidine phosphorylase of Escherichia coli
Thymidine phosphorylase [2] = target: T1, Thymidine phosphorylase (Homo sapiens, UniProt P19971); test: Inhibitory concentration against human thymidine phosphorylase
T1 sequence (P19971 whole entry): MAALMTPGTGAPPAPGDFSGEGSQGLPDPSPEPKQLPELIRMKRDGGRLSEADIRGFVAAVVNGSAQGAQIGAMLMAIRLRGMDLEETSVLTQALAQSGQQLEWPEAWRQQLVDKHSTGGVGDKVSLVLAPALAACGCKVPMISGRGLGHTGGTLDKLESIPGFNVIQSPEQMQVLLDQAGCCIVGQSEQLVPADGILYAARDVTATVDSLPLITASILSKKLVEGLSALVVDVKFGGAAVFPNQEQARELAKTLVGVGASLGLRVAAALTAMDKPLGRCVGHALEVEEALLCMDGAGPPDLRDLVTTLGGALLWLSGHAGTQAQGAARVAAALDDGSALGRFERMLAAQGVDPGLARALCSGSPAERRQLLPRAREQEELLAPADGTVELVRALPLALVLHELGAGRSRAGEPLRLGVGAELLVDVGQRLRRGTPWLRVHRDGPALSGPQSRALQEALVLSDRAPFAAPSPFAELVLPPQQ

[3] = Half-life was measured in mice after intravenous administration of 2 mg/kg; assay type: ADME, organism-based; set-up: dose 2 mg/kg, route intravenous; conditions: mouse, in vivo
Procedure, shortened: (§1)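 Mice given a single dose by ip (10 mg/kg), oral (20 mg/kg) or iv (2 mg/kg) route. Blood sampled over 24 h after dosing; plasma analysed for parent compound. PK parameters (Cmax, Tmax, AUC, T1/2, F, C0, Cl, Vdss) derived from plasma concentration-time profiles.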

[4] = Maximum plasma concentration in mice after intraperitoneal administration of 10 mg/kg; assay type: ADME, organism-based; set-up: dose 10 mg/kg, route intraperitoneal; conditions: mouse, ip; procedure, shortened: as §1
[5] = Maximum plasma concentration in mice after oral administration of 20 mg/kg; assay type: ADME, organism-based; set-up: dose 20 mg/kg, route oral; conditions: mouse; procedure, shortened: as §1
[6] = Area under concentration-time curve for the compound was measured in mice after oral administration of 20 mg/kg; assay type: ADME, organism-based; set-up: dose 20 mg/kg, route oral; conditions: mouse, in vivo; procedure, shortened: as §1
[7] = Maximum time to attain Cmax in mice after oral administration of 20 mg/kg; assay type: ADME, organism-based; set-up: dose 20 mg/kg, route oral; conditions: mouse, in vivo; procedure, shortened: as §1
[8] = Clearance at time 0 was measured in mice after intravenous administration of 2 mg/kg; assay type: ADME, organism-based; set-up: dose 2 mg/kg, route intravenous; conditions: mouse, in vivo; procedure, shortened: as §1
[9] = Area under concentration-time curve for the compound was measured in mice after intravenous administration of 2 mg/kg; assay type: ADME, organism-based; set-up: dose 2 mg/kg, route intravenous; conditions: mouse, in vivo; procedure, shortened: as §1
[10] = Half-life was measured in mice after oral administration of 20 mg/kg; assay type: ADME, organism-based; set-up: dose 20 mg/kg, route oral; conditions: mouse, in vivo; procedure, shortened: as §1
[11] = Steady state volume of distribution was measured in mice after intravenous administration of 2 mg/kg; assay type: ADME, organism-based; set-up: dose 2 mg/kg, route intravenous; conditions: mouse, in vivo, read-out: Vdss; procedure, shortened: as §1
[12] = Half-life was measured in mice after intraperitoneal administration of 10 mg/kg; assay type: ADME, organism-based; set-up: dose 10 mg/kg, route intraperitoneal; conditions: mouse, in vivo, ip; procedure, shortened: as §1
[13] = Maximum time to attain Cmax in mice after intraperitoneal administration of 10 mg/kg; assay type: ADME, organism-based; set-up: dose 10 mg/kg, route intraperitoneal; conditions: mouse, in vivo, ip; procedure, shortened: as §1
[14] = Bioavailability in mouse (dose 10 mg/kg i.p.); assay type: ADME, organism-based; conditions: in vivo, ip; procedure, shortened: as §1
[15] = Bioavailability in mouse (dose 2 mg/kg i.v.); assay type: ADME, organism-based; conditions: in vivo, iv; procedure, shortened: as §1
[16] = Bioavailability in mouse (dose 20 mg/kg p.o.); assay type: ADME, organism-based; conditions: in vivo, po; procedure, shortened: as §1
[17] = Concentration at time 0 was measured in mice after intravenous administration of 2 mg/kg; assay type: ADME, organism-based; set-up: dose 2 mg/kg, route intravenous; conditions: mouse, in vivo; procedure, shortened: as §1
[18] = Area under concentration-time curve for the compound was measured in mice after intraperitoneal administration of 10 mg/kg; assay type: ADME, organism-based; set-up: dose 10 mg/kg, route intraperitoneal; conditions: mouse, in vivo, ip; procedure, shortened: as §1
[19] = Maximum concentration was measured in mice after intraperitoneal administration of 10 mg/kg; assay type: ADME, organism-based; set-up: dose 10 mg/kg, route intraperitoneal; conditions: mouse, in vivo, ip; procedure, shortened: as §1

Chain of Thymidine phosphorylase (Escherichia coli K-12, UniProt P07650) (P07650 whole entry): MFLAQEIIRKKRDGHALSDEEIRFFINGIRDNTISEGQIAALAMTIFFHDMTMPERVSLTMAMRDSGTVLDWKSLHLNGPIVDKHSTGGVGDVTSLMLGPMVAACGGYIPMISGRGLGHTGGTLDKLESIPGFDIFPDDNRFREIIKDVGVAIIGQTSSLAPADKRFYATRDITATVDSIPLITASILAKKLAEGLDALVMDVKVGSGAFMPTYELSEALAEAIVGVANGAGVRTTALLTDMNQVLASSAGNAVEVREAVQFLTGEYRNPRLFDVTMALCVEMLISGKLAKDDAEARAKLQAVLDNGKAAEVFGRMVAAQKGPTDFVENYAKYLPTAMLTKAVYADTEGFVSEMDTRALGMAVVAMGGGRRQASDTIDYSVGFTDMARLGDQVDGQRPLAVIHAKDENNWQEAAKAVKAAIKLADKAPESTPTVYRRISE

- pIC50 (Thymidine phosphorylase [1]): 3.99
- pIC50 (Thymidine phosphorylase [2]): 3.84
SMILES: Nc1c[n+](Cc2cc(O)nc(O)n2)c[nH]1

- pIC50 (Thymidine phosphorylase [1]): 4.86
- pIC50 (Thymidine phosphorylase [2]): 3.30
SMILES: O=[N+]([O-])c1cn(Cc2cc(O)nc(O)n2)cn1

- half-life [3]: 12 min
- Cmax [4]: 5.08 µg/mL
- Cmax [5]: 0.35 µg/mL
- AUC [6]: 0.968 µg/h/mL
- Tmax [7]: 60 min
- clearance [8]: > 4.32 L/h/kg
- AUC [9]: 0.292 µg/h/mL
- half-life [10]: 132 min
- Vd [11]: 1.3 L/kg
- half-life [12]: 60 min
- Tmax [13]: 5 min
- bioavailability [14]: 103%
- F [15]: Not Active
- bioavailability [16]: 33%
- C0 [17]: 3.75 µg/mL
- AUC [18]: 1.505 µg/h/mL
SMILES: Nc1[nH]cc[n+]1Cc1[nH]c(=O)[nH]c(=O)c1Br

- pIC50 (Thymidine phosphorylase [1]): 5.15
- pIC50 (Thymidine phosphorylase [2]): 3.70
SMILES: O=c1[nH]c(Cn2cnc([N+](=O)[O-])c2)c(Cl)c(=O)[nH]1

- pIC50 (Thymidine phosphorylase [1]): 5.19
SMILES: Nc1c[n+](Cc2nc(O)nc(O)c2Br)c[nH]1

- half-life [3]: 6 min
- Cmax [19]: 4.45 µg/mL
- Cmax [5]: 0.391 µg/mL
- AUC [6]: 0.99 µg/h/mL
- Tmax [7]: 60 min
- clearance [8]: > 4.32 L/h/kg
- AUC [9]: 0.19 µg/h/mL
- half-life [10]: 102 min
- Vd [11]: 2.1 L/kg
- half-life [12]: 48 min
- Tmax [13]: 4.98 min
- bioavailability [14]: > 100%
- F [15]: Not Active
- bioavailability [16]: 52%
- C0 [17]: 0.942 µg/mL
- AUC [18]: 1.658 µg/h/mL
SMILES: Cl.N=C1CCCN1Cc1[nH]c(=O)[nH]c(=O)c1Cl [TIPIRACIL HYDROCHLORIDE]

- pIC50 (Thymidine phosphorylase [1]): 5.14
SMILES: Nc1c[n+](Cc2nc(O)nc(O)c2Cl)c[nH]1

- pIC50 (Thymidine phosphorylase [1]): 5.18
- pIC50 (Thymidine phosphorylase [2]): 3.74
SMILES: O=c1[nH]c(Cn2cnc([N+](=O)[O-])c2)c(Br)c(=O)[nH]1
